Key:
Staphylococcus aureus [1] = experiment: Antibacterial activity against Staphylococcus aureus ATCC 6538 after 24 hrs by microdilution method; assay type: functional; conditions: ATCC 6538, 24 h
Outline: (§1)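 Broth microdilution in 96-well plates. Bacterial suspensions were adjusted in sterile saline to 1.0 × 10⁵ CFU/ml, prepared daily and kept at 4 °C. Compound was added to LB broth with 1.0 × 10⁴ CFU per well and shaken at 160 rpm for 24 h at […] (so in the source). MIC is the lowest concentration with no visible growth under a binocular microscope. OD655 was also read. Duplicate, repeated three times.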

Bacillus cereus [2] = experiment: Antibacterial activity against clinical isolate of Bacillus cereus after 24 hrs by microdilution method; assay type: functional; outline: as §1
Micrococcus flavus [3] = experiment: Antibacterial activity against Micrococcus flavus ATCC 10240 after 24 hrs by microdilution method; assay type: functional; conditions: ATCC 10240, 24 h; outline: as §1
Listeria monocytogenes [4] = experiment: Antibacterial activity against Listeria monocytogenes NCTC 7973 after 24 hrs by microdilution method; assay type: functional; conditions: NCTC 7973, 24 h; outline: as §1
Pseudomonas aeruginosa [5] = experiment: Antibacterial activity against Pseudomonas aeruginosa ATCC 27853 after 24 hrs by microdilution method; assay type: functional; conditions: ATCC 27853, 24 h; outline: as §1
Salmonella typhimurium [6] = experiment: Antibacterial activity against Salmonella Typhimurium ATCC 13311 after 24 hrs by microdilution method; assay type: functional, Salmonella enterica subsp. enterica serovar Typhimurium; conditions: Salmonella enterica, ATCC 13311, 24 h; outline: as §1
Escherichia coli [7] = experiment: Antibacterial activity against Escherichia coli ATCC 35210 after 24 hrs by microdilution method; assay type: functional; conditions: ATCC 35210, 24 h; outline: as §1
Enterococcus faecalis [8] = experiment: Antibacterial activity against Enterococcus faecalis isolated from human after 24 hrs by microdilution method; assay type: functional; outline: as §1
Staphylococcus aureus [9] = experiment: Antibacterial activity against Staphylococcus aureus ATCC 6538 incubated for 24 hrs followed by serial sub-cultivation for 24 hrs by microdilution method; assay type: functional; conditions: ATCC 6538, 24 h
Outline: (§2)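 MBC: after the 24 h LB broth microdilution (1.0 × 10⁴ CFU per well, 160 rpm), wells were serially sub-cultured into fresh broth plates and incubated a further 24 h. MBC is the lowest concentration with no visible growth, taken as 99.5% killing of the original inoculum. Duplicate, repeated three times.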

Bacillus cereus [10] = experiment: Antibacterial activity against clinical isolate of Bacillus cereus incubated for 24 hrs followed by serial sub-cultivation for 24 hrs by microdilution; assay type: functional; outline: as §2
Micrococcus flavus [11] = experiment: Antibacterial activity against Micrococcus flavus ATCC 10240 incubated for 24 hrs followed by serial sub-cultivation for 24 hrs by microdilution; assay type: functional; conditions: ATCC 10240, 24 h; outline: as §2
Listeria monocytogenes [12] = experiment: Antibacterial activity against Listeria monocytogenes NCTC 7973 incubated for 24 hrs followed by serial sub-cultivation for 24 hrs by microdilution; assay type: functional; conditions: NCTC 7973, 24 h; outline: as §2
Pseudomonas aeruginosa [13] = experiment: Antibacterial activity against Pseudomonas aeruginosa ATCC 27853 incubated for 24 hrs followed by serial sub-cultivation for 24 hrs by microdilution; assay type: functional; conditions: ATCC 27853, 24 h; outline: as §2
Salmonella typhimurium [14] = experiment: Antibacterial activity against Salmonella Typhimurium ATCC 13311 incubated for 24 hrs followed by serial sub-cultivation for 24 hrs by microdilution; assay type: functional, Salmonella enterica subsp. enterica serovar Typhimurium; conditions: Salmonella enterica, ATCC 13311, 24 h; outline: as §2
Escherichia coli [15] = experiment: Antibacterial activity against Escherichia coli ATCC 35210 incubated for 24 hrs followed by serial sub-cultivation for 24 hrs by microdilution; assay type: functional; conditions: ATCC 35210, 24 h; outline: as §2
Enterococcus faecalis [16] = experiment: Antibacterial activity against Enterococcus faecalis isolated from human incubated for 24 hrs followed by serial sub-cultivation for 24 hrs by microdilution; assay type: functional; outline: as §2
Aspergillus ochraceus [17] = experiment: Antifungal activity against Aspergillus ochraceus ATCC 12066 after 72 hrs by serial dilution technique; assay type: functional; conditions: ATCC 12066, 72 h
Outline: (§3)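 Modified microdilution in 96-well plates. Fungi were kept on malt agar at 4 °C. Spores were washed off in sterile 0.85% saline with 0.1% Tween 80. Compounds were dissolved at 1 mg/ml in 5% DMSO with 0.1% Tween 80 and added to malt broth with inoculum. Plates were shaken at 160 rpm for 72 h at 28 °C. Duplicate, repeated three times.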

Aspergillus niger [18] = experiment: Antifungal activity against Aspergillus niger ATCC 6275 after 72 hrs by serial dilution technique; assay type: functional; conditions: ATCC 6275, 72 h; outline: as §3
Aspergillus flavus [19] = experiment: Antifungal activity against Aspergillus flavus ATCC 9643 after 72 hrs by serial dilution technique; assay type: functional; conditions: ATCC 9643, 72 h; outline: as §3
Talaromyces funiculosus [20] = experiment: Antifungal activity against Penicillium funiculosum ATCC 36839 after 72 hrs by serial dilution technique; assay type: functional; conditions: ATCC 36839, 72 h; outline: as §3
Penicillium ochrochloron [21] = experiment: Antifungal activity against Penicillium ochrochloron ATCC 9112 after 72 hrs by serial dilution technique; assay type: functional; conditions: ATCC 9112, 72 h; outline: as §3
Trichoderma viride [22] = experiment: Antifungal activity against Trichoderma viride IAM 5061 after 72 hrs by serial dilution technique; assay type: functional; conditions: IAM 5061, 72 h; outline: as §3
Candida albicans [23] = experiment: Antifungal activity against Candida albicans isolated from human after 72 hrs by serial dilution technique; assay type: functional; outline: as §3
Aspergillus ochraceus [24] = experiment: Antifungal activity against Aspergillus ochraceus ATCC 12066 incubated for 72 hrs followed by serial sub-cultivation for 72 hrs by serial dilution technique; assay type: functional; conditions: ATCC 12066, 72 h
Outline: (§4)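 MFC: material from 72 h malt broth microdilution wells was serially sub-cultured into fresh broth plates and incubated a further 72 h at 28 °C. Fungicidal concentration is taken from growth after sub-culture. Duplicate, repeated three times.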

Aspergillus fumigatus [25] = experiment: Antifungal activity against Aspergillus fumigatus isolated from human incubated for 72 hrs followed by serial sub-cultivation for 72 hrs by serial dilution technique; assay type: functional; outline: as §4
Aspergillus niger [26] = experiment: Antifungal activity against Aspergillus niger ATCC 6275 incubated for 72 hrs followed by serial sub-cultivation for 72 hrs by serial dilution technique; assay type: functional; conditions: ATCC 6275, 72 h; outline: as §4
Aspergillus flavus [27] = experiment: Antifungal activity against Aspergillus flavus ATCC 9643 incubated for 72 hrs followed by serial sub-cultivation for 72 hrs by serial dilution technique; assay type: functional; conditions: ATCC 9643, 72 h; outline: as §4
Talaromyces funiculosus [28] = experiment: Antifungal activity against Penicillium funiculosum ATCC 36839 incubated for 72 hrs followed by serial sub-cultivation for 72 hrs by serial dilution technique; assay type: functional; conditions: ATCC 36839, 72 h; outline: as §4
Penicillium ochrochloron [29] = experiment: Antifungal activity against Penicillium ochrochloron ATCC 9112 incubated for 72 hrs followed by serial sub-cultivation for 72 hrs by serial dilution technique; assay type: functional; conditions: ATCC 9112, 72 h; outline: as §4
Trichoderma viride [30] = experiment: Antifungal activity against Trichoderma viride IAM 5061 incubated for 72 hrs followed by serial sub-cultivation for 72 hrs by serial dilution technique; assay type: functional; conditions: IAM 5061, 72 h; outline: as §4
Candida albicans [31] = experiment: Antifungal activity against Candida albicans isolated from human incubated for 72 hrs followed by serial sub-cultivation for 72 hrs by serial dilution technique; assay type: functional; outline: as §4
Pseudomonas aeruginosa [32] = experiment: Ratio of ampicillin MIC to compound MIC for Pseudomonas aeruginosa ATCC 27853; assay type: functional
Aspergillus ochraceus [33] = experiment: Ratio of bifonazole to compound for Aspergillus ochraceus ATCC 12066; assay type: functional
Aspergillus niger [34] = experiment: Ratio of bifonazole to compound for Aspergillus niger ATCC 6275; assay type: functional
Talaromyces funiculosus [35] = experiment: Ratio of bifonazole to compound for Penicillium funiculosum ATCC 36839; assay type: functional
Penicillium ochrochloron [36] = experiment: Ratio of bifonazole to compound for Penicillium ochrochloron ATCC 9112; assay type: functional
Trichoderma viride [37] = experiment: Ratio of bifonazole to compound for Trichoderma viride IAM 5061; assay type: functional
Candida albicans [38] = experiment: Ratio of bifonazole to compound for Candida albicans isolated from human; assay type: functional
Aspergillus ochraceus [39] = experiment: Ratio of ketoconazole to compound for Aspergillus ochraceus ATCC 12066; assay type: functional
Aspergillus fumigatus [40] = experiment: Ratio of ketoconazole to compound for Aspergillus fumigatus isolated from human; assay type: functional
Penicillium ochrochloron [41] = experiment: Ratio of ketoconazole to compound for Penicillium ochrochloron ATCC 9112; assay type: functional
Candida albicans [42] = experiment: Ratio of ketoconazole to compound for Candida albicans isolated from human; assay type: functional
Aspergillus ochraceus [43] = experiment: Antifungal activity against Aspergillus ochraceus after 72 hrs by serial dilution technique

CCNc1nc(C)c(C(=O)/C=C/c2ccc(OC)cc2)s1
82.8 µM: MIC (Listeria monocytogenes [4]) | MBC (Bacillus cereus [10]) | MBC (Pseudomonas aeruginosa [13]) | MFC (Aspergillus ochraceus [24]) | MFC (Aspergillus fumigatus [25]) | MFC (Aspergillus flavus [27]) | MFC (Penicillium ochrochloron [29]) | MFC (Candida albicans [31])
82.5 µM: MBC (Micrococcus flavus [11])
66.2 µM: MIC (Staphylococcus aureus [1]) | MIC (Bacillus cereus [2]) | MIC (Pseudomonas aeruginosa [5]) | MIC (Enterococcus faecalis [8]) | MBC (Escherichia coli [15]) | MIC (Aspergillus ochraceus [17]) | MIC (Aspergillus flavus [19]) | MIC (Penicillium ochrochloron [21]) | MIC (Candida albicans [23]) | MFC (Aspergillus niger [26]) | MFC (Talaromyces funiculosus [28]) | MFC (Trichoderma viride [30]) | MIC (Aspergillus ochraceus [43])
10: Ratio (Pseudomonas aeruginosa [32]) | Ratio (Aspergillus ochraceus [33]) | Ratio (Aspergillus niger [34]) | Ratio (Talaromyces funiculosus [35]) | Ratio (Penicillium ochrochloron [36]) | Ratio (Trichoderma viride [37]) | Ratio (Candida albicans [38]) | Ratio (Aspergillus ochraceus [39]) | Ratio (Aspergillus fumigatus [40]) | Ratio (Penicillium ochrochloron [41]) | Ratio (Candida albicans [42])
31.3 µM: MIC (Micrococcus flavus [3])
49.7 µM: MIC (Salmonella typhimurium [6]) | MIC (Escherichia coli [7]) | MBC (Salmonella typhimurium [14])
99.3 µM: MBC (Staphylococcus aureus [9]) | MBC (Listeria monocytogenes [12]) | MBC (Enterococcus faecalis [16])
33.1 µM: MIC (Aspergillus niger [18]) | MIC (Talaromyces funiculosus [20]) | MIC (Trichoderma viride [22])

CCNc1nc(C)c(C(=O)/C=C/c2ccccc2Cl)s1
81.7 µM: MIC (Staphylococcus aureus [1])
48.9 µM: MIC (Pseudomonas aeruginosa [5]) | MIC (Salmonella typhimurium [6]) | MIC (Escherichia coli [7]) | MIC (Enterococcus faecalis [8])
32.7 µM: MIC (Bacillus cereus [2]) | MIC (Aspergillus ochraceus [17]) | MIC (Talaromyces funiculosus [20]) | MIC (Penicillium ochrochloron [21]) | MIC (Trichoderma viride [22]) | MIC (Candida albicans [23])
65.3 µM: MIC (Micrococcus flavus [3]) | MBC (Bacillus cereus [10]) | MFC (Aspergillus fumigatus [25]) | MFC (Aspergillus niger [26]) | MFC (Aspergillus flavus [27]) | MFC (Talaromyces funiculosus [28]) | MFC (Penicillium ochrochloron [29]) | MFC (Trichoderma viride [30]) | MFC (Candida albicans [31])
61.1 µM: MBC (Pseudomonas aeruginosa [13]) | MBC (Salmonella typhimurium [14]) | MBC (Escherichia coli [15]) | MBC (Enterococcus faecalis [16])
98.1 µM: MIC (Listeria monocytogenes [4]) | MBC (Staphylococcus aureus [9]) | MBC (Micrococcus flavus [11])
49 µM: MIC (Aspergillus niger [18]) | MIC (Aspergillus flavus [19]) | MFC (Aspergillus ochraceus [24]) | MIC (Aspergillus ochraceus [43])
10: Ratio (Pseudomonas aeruginosa [32]) | Ratio (Aspergillus ochraceus [33]) | Ratio (Aspergillus niger [34]) | Ratio (Talaromyces funiculosus [35]) | Ratio (Penicillium ochrochloron [36]) | Ratio (Trichoderma viride [37]) | Ratio (Candida albicans [38]) | Ratio (Aspergillus ochraceus [39]) | Ratio (Aspergillus fumigatus [40]) | Ratio (Penicillium ochrochloron [41]) | Ratio (Candida albicans [42])
114 µM: MBC (Listeria monocytogenes [12])
